17 compounds from ChEMBL document CHEMBL4184277, “Substitution of terminal amide with 1H-1,2,3-triazole: Identification of unexpected class of potent antibacterial agents” (2018) can be followed below.

SMILES strings stand for the structures. Values after ≈ are worked out from the molar mass of the structure shown. Bounds are passed on as bounds.

Assay type in all cases: functional
Assay [1] concerns Staphylococcus aureus. In words: Antibacterial activity against Staphylococcus aureus ATCC 25923 after 24 hrs by broth microdilution method. The settings on record: ATCC 25923, 24 h. The essentials: (§1)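 Broth microdilution run to the standard NCCLS-recommended procedure, applied to all newly synthesized compounds, with a panel that included four Gram-positive strains.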
(In general: Broth dilution looks for growth in wells or tubes with falling amounts of substance.)

Assay [2] has as its system Staphylococcus aureus. In words: Antibacterial activity against penicillin-resistant Staphylococcus aureus after 24 hrs by broth microdilution method.
In another assay the test system is Bacillus subtilis. Kind of assay: Antibacterial activity against Bacillus subtilis ATCC 9372 after 24 hrs by broth microdilution method. The settings on record: ATCC 9372, 24 h. The essentials: as §1
In a further assay the test system is Klebsiella pneumoniae. Kind of assay: Antibacterial activity against Klebsiella pneumoniae ATCC 700603 after 24 hrs by broth microdilution method. The note with it: Klebsiella pneumoniae, 700603, 24 h. The essentials:
as §1

The test system of a further assay is Escherichia coli. In words: Antibacterial activity against Escherichia coli ATCC 25922 after 24 hrs by broth microdilution method. The settings on record: ATCC 25922, 24 h. The essentials: as §1
The subject of assay [3] is Staphylococcus aureus. In words: Antibacterial activity against methicillin-resistant Staphylococcus aureus ATCC 43300 after 24 hrs by broth microdilution method. The note with it: ATCC 43300, 24 h.

Usually MIC stands for the lowest concentration found to suppress growth. Lower therefore signals a more susceptible organism. With `Fc1ccc(OCCCCOc2ccc(Cl)cc2)c(F)c1-c1c[nH]nn1`, the MIC against Staphylococcus aureus [1], in the assay with Staphylococcus aureus [2], in the assay on Bacillus subtilis, in the assay with Klebsiella pneumoniae, against Escherichia coli and against Staphylococcus aureus [3] was > 64 µg/mL in each case.

As to `NC(=O)c1c(F)ccc(OCC2COc3ccc(Cl)cc3O2)c1F` (configuration not stated), 0.5 µg/mL (≈ 1.41 µM) was the least that counted as inhibitory against Staphylococcus aureus [3] (MIC).

As for `Fc1ccc(OCc2cccc(Cl)c2)c(F)c1-c1c[nH]nn1`, the MIC with Staphylococcus aureus [1] is 16 µg/mL (≈ 49.7 µM); in the assay with Staphylococcus aureus [2] it was 16 µg/mL (≈ 49.7 µM); with Bacillus subtilis it was 16 µg/mL (≈ 49.7 µM); against Klebsiella pneumoniae, > 64 µg/mL; in the assay on Escherichia coli, > 64 µg/mL; against Staphylococcus aureus [3], 8 µg/mL (≈ 24.9 µM).

Regarding `CCOc1cccc(-c2c[nH]nn2)c1`, the minimum inhibitory concentration (MIC) against Staphylococcus aureus [1], with Staphylococcus aureus [2], with Bacillus subtilis, with Klebsiella pneumoniae, against Escherichia coli and in the assay with Staphylococcus aureus [3] was > 64 µg/mL in each case.

`NC(=O)c1c(F)ccc(OCc2nc(-c3ccc(Cl)cc3)c(Br)o2)c1F` displayed a minimum inhibitory concentration (MIC) against Staphylococcus aureus [3] of 0.06 µg/mL (≈ 0.135 µM).

On to `CCCCC(CC)COc1cccc(Cn2cnnn2)c1` (racemic), for which the minimal inhibitory concentration (MIC) with Staphylococcus aureus [1] was > 64 µg/mL; against Staphylococcus aureus [2] it was > 64 µg/mL; against Bacillus subtilis it was > 64 µg/mL; in the assay on Klebsiella pneumoniae it was 8 µg/mL (≈ 27.7 µM); against Escherichia coli, > 64 µg/mL; in the assay on Staphylococcus aureus [3] it was > 64 µg/mL.

Regarding `Fc1ccc(OCc2nc(-c3ccc(Cl)cc3)c(Br)o2)c(F)c1-c1c[nH]nn1`, the MIC against Staphylococcus aureus [1], in the assay on Staphylococcus aureus [2], with Bacillus subtilis, against Klebsiella pneumoniae, against Escherichia coli and in the assay with Staphylococcus aureus [3] was > 64 µg/mL in each case.

With `c1ccc(COc2cccc(-c3c[nH]nn3)c2)cc1`, the minimal inhibitory concentration (MIC) against Staphylococcus aureus [1] is > 64 µg/mL; with Staphylococcus aureus [2], > 64 µg/mL; with Bacillus subtilis, > 64 µg/mL; against Klebsiella pneumoniae, 64 µg/mL (≈ 255 µM); in the assay on Escherichia coli it was > 64 µg/mL; against Staphylococcus aureus [3] it was > 64 µg/mL.

Consider `Cc1cccc(COc2cccc(-c3c[nH]nn3)c2)c1`, for which the MIC was 32 µg/mL (≈ 121 µM) in the assay with Staphylococcus aureus [1]; 32 µg/mL (≈ 121 µM) in the assay with Staphylococcus aureus [2]; 32 µg/mL (≈ 121 µM) with Bacillus subtilis; 32 µg/mL (≈ 121 µM) against Klebsiella pneumoniae; > 64 µg/mL in the assay with Escherichia coli; 16 µg/mL (≈ 60.3 µM) in the assay on Staphylococcus aureus [3].

Consider `Cc1cccc(COc2ccc(F)c(-c3c[nH]nn3)c2F)c1`, for which the MIC with Staphylococcus aureus [1] was 32 µg/mL (≈ 106 µM); with Staphylococcus aureus [2] it was 32 µg/mL (≈ 106 µM); against Bacillus subtilis, 32 µg/mL (≈ 106 µM); in the assay on Klebsiella pneumoniae, 64 µg/mL (≈ 212 µM); against Escherichia coli, > 64 µg/mL; against Staphylococcus aureus [3] it was 16 µg/mL (≈ 53.1 µM).

For `CCCCC(CC)COc1cccc(-c2cnn(C)n2)c1` (configuration not stated), the MIC with Staphylococcus aureus [1], in the assay on Staphylococcus aureus [2], with Bacillus subtilis, against Klebsiella pneumoniae, against Escherichia coli and in the assay with Staphylococcus aureus [3] was > 64 µg/mL throughout.

In the case of `Cc1ccc(COc2cccc(Cn3cncn3)c2)cc1`, the MIC against Staphylococcus aureus [1], against Staphylococcus aureus [2], in the assay on Bacillus subtilis, in the assay on Klebsiella pneumoniae, with Escherichia coli and against Staphylococcus aureus [3] was > 64 µg/mL throughout.

On to `Clc1ccc(COc2cccc(-c3c[nH]nn3)c2)cc1`, for which the MIC against Staphylococcus aureus [1], with Staphylococcus aureus [2], in the assay on Bacillus subtilis, in the assay on Klebsiella pneumoniae, with Escherichia coli and against Staphylococcus aureus [3] was > 64 µg/mL in each case.

As for `Clc1cccc(COc2cccc(Cn3cncn3)c2)c1`, the MIC was > 64 µg/mL against Staphylococcus aureus [1]; > 64 µg/mL against Staphylococcus aureus [2]; > 64 µg/mL in the assay on Bacillus subtilis; 64 µg/mL (≈ 214 µM) in the assay with Klebsiella pneumoniae; > 64 µg/mL against Escherichia coli; > 64 µg/mL against Staphylococcus aureus [3].

Take `Clc1cccc(COc2cccc(Cn3cnnn3)c2)c1`: the minimal inhibitory concentration (MIC) with Staphylococcus aureus [1], against Staphylococcus aureus [2], against Bacillus subtilis, against Klebsiella pneumoniae, in the assay on Escherichia coli and in the assay with Staphylococcus aureus [3] was > 64 µg/mL in each case.

With `Fc1ccc(OCc2nc3cc(Cl)cnc3s2)c(F)c1-c1c[nH]nn1`, the minimal inhibitory concentration (MIC) against Staphylococcus aureus [1], with Staphylococcus aureus [2], in the assay with Bacillus subtilis, in the assay with Klebsiella pneumoniae, against Escherichia coli and in the assay with Staphylococcus aureus [3] was > 64 µg/mL throughout.

Turning to `CCCCC(CC)COc1cccc(C(N)=O)c1` (racemic), the MIC is 16 µg/mL (≈ 64.2 µM) in the assay on Staphylococcus aureus [1]; 16 µg/mL (≈ 64.2 µM) in the assay with Staphylococcus aureus [2]; 16 µg/mL (≈ 64.2 µM) in the assay with Bacillus subtilis; 8 µg/mL (≈ 32.1 µM) against Klebsiella pneumoniae; > 64 µg/mL with Escherichia coli; 16 µg/mL (≈ 64.2 µM) against Staphylococcus aureus [3].
